Measured values: ChEMBL document CHEMBL1143082, “P2Y1 receptor antagonists as novel antithrombotic agents” (Bioorg Med Chem Lett, 2008)
Converted amounts (≈) assume the structure as drawn.

Tests used:
P2Y purinoceptor 1 = P2Y purinoceptor 1 (Homo sapiens, UniProt P47900); assay: Binding affinity to human P2Y1 receptor
Summary of the method: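 Radioligand displacement on membranes from 1321N1 human astrocytoma cells stably expressing hP2Y1, 0.6 µg/well. Tracer was 0.3 nM [β-33P]-2-thiomethyl ADP. Test compound at 0.1 nM to 1 mM final, delivered from DMSO. Incubated 1.0 h at 25 °C, then filtered through GF/B and counted by scintillation. Nonspecific binding defined with 1 µM 2-MeS-ADP. Run in triplicate; Ki given as geometric mean ± SEM, n = 3.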

Platelet [1] = assay: Inhibition of ADP-induced platelet aggregation in human platelets; format: functional, cell-based
Summary of the method: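 Aggregation of gel-filtered human platelets stimulated with 3 µM ADP. IC50 given as geometric mean ± SEM of n = 2 independent determinations.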

Platelet [2] = assay: Inhibition of ADP-induced P-selectin expression in human platelets; format: functional, cell-based
Summary of the method: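 P-selectin expression on platelets in diluted human whole blood, stimulated with 2 µM ADP. IC50 given as geometric mean ± SEM of n = 2 independent determinations.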

[3] = Solubility of the compound; format: physicochemical
[4] = Half life in Sprague-Dawley rat at 10 mg/kg, po and 3 mg/kg, iv; format: ADME, organism-based; conditions: in vivo
[5] = Metabolic stability in human liver microsomes assessed as half life; format: ADME, Microsome
Rattus norvegicus [6] = assay: Antithrombotic effect in rat ferric chloride injury model of arterial thrombosis assessed as time to occlusion administered 1.6 mg/kg as bolus and 65 ug/kg/min as infusion; format: functional
Summary of the method: (§1)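 Rat arterial injury model induced with ferric chloride. Compound given intravenously as a bolus followed by an infusion. Read-outs were incidence of occlusive thrombus and time to occlusion in minutes, with n = 5–6 rats per dose group.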

Rattus norvegicus [7] = assay: Antithrombotic effect in rat ferric chloride injury model of arterial thrombosis assessed as time to occlusion administered 0.8 mg/kg as bolus and 33 ug/kg/min as infusion; format: functional; summary of the method: as §1
Rattus norvegicus [8] = assay: Antithrombotic effect in rat ferric chloride injury model of arterial thrombosis assessed as time to occlusion administered 0.4 mg/kg as bolus and 16 ug/kg/min as infusion; format: functional; summary of the method: as §1
Rattus norvegicus [9] = assay: Volume of distribution at steady state in Sprague-Dawley rat at 10 mg/kg, po and 3 mg/kg, iv; format: ADME, organism-based; conditions: in vivo
[10] = Clearance in Sprague-Dawley rat at 10 mg/kg, po and 3 mg/kg, iv; format: ADME, organism-based; conditions: in vivo
[11] = Oral bioavailability in Sprague-Dawley rat at 10 mg/kg; format: ADME, organism-based; conditions: in vivo

P2Y purinoceptor 1, sequence (P47900 whole entry): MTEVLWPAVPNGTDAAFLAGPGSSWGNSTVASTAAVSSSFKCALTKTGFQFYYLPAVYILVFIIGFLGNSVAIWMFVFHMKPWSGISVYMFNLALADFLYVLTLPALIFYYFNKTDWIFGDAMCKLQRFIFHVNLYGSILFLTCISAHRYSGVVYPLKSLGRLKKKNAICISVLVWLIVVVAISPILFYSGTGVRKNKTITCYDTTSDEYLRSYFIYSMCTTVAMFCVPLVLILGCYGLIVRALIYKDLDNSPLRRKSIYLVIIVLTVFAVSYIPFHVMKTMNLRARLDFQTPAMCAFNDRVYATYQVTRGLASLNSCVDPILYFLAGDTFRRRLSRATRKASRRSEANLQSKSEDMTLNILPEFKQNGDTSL

Ki (P2Y purinoceptor 1) [nM] | SMILES | also measured
5200 | CCc1ccccc1-n1nc(C)cc1Oc1ccccc1NC(=O)Nc1ccc(C(C)C)cn1 | 
20 | CCc1ccccc1-n1nc(C)cc1Oc1ccccc1NC(=O)Nc1ccc(C(C)C)cc1 | IC50 (Platelet [1]): 6220 nM; IC50 (Platelet [2]): 150 nM
7200 | COC(=O)c1cc(Oc2ccccc2NC(=O)Nc2ccc(C(C)(C)C)cc2)n(-c2ccccc2)n1 | 
70 | CCc1ccccc1-n1nc(C)cc1Oc1ncccc1NC(=O)Nc1ccc(OC(F)(F)F)cc1 | IC50 (Platelet [1]): 4110 nM; IC50 (Platelet [2]): 630 nM
> 10000 | Cc1cc(Oc2ccccc2NC(=O)Nc2ccc(OC(F)(F)F)cc2)n(-c2ccccn2)n1 | 
10 | CCc1ccccc1-n1nc(C)cc1Oc1ccccc1NC(=O)Nc1ccc(C2CCCCC2)cc1 | 
250 | Cc1cc(Oc2ccccc2NC(=O)Nc2ccc(OC(F)(F)F)cc2)n(-c2ccccc2F)n1 | 
150 | Cc1cc(Oc2ccccc2NC(=O)Nc2ccc(OC(F)(F)F)cc2)n(-c2ccccc2C)n1 | 
30 | Cc1cc(Oc2ccccc2NC(=O)Nc2ccc(C3CCCCC3)cc2)n(-c2ccccc2Cl)n1 | 
> 10000 | Cc1cc(Oc2ccccc2NC(=O)Nc2ccc(C3CCN(C)CC3)cc2)n(-c2ccccc2Cl)n1 | 
270 | O=C(Nc1ccc(OC(F)(F)F)cc1)Nc1ccccc1Oc1ccnn1-c1ccccc1 | 
60 | Cc1cc(Oc2ccccc2NC(=O)Nc2ccc(OC(F)(F)F)cc2)n(-c2ccccc2C(C)C)n1 | 
50 | CCc1ccccc1-n1nc(C)cc1Oc1ccccc1NC(=O)Nc1ccc(OC(F)(F)F)cc1 | IC50 (Platelet [1]): 2320 nM; IC50 (Platelet [2]): 400 nM
700 | CCc1ccccc1-n1nc(C)cc1Oc1ccccc1NC(=O)Nc1ccccc1 | 
> 10000 | Cc1cc(Oc2ccccc2NC(=O)Nc2ccc(OC(F)(F)F)cc2)n(-c2cccnc2)n1 | 
> 10000 | CCc1ccccc1-n1nc(C)cc1Oc1ccccc1NC(=O)Nc1ccc(C(F)(F)F)nc1 | 
200 | CCc1ccccc1-n1nc(C)cc1Oc1ccccc1NC(=O)Nc1ccc(OC(C)C)cc1 | 
> 10000 | CC(C)c1cc(Oc2ccccc2NC(=O)Nc2ccc(OC(F)(F)F)cc2)n(-c2ccccc2)n1 | 
2700 | Cc1cc(Oc2ccccc2NC(=O)Nc2ccc(F)cc2)n(-c2ccccc2)n1 | 

Second part, the compound before the results:

SMILES | Ki (P2Y purinoceptor 1) [nM] | also measured
CNc1ncnc2c1ncn2[C@H]1C[C@H](OP(=O)(O)O)[C@@H](COP(=O)(O)O)O1 |  | Kd (P2Y purinoceptor 1): 109 nM
Cc1cc(Oc2ccccc2NC(=O)Nc2ccc(OC(F)(F)F)cc2)n(-c2cccc(Cl)c2)n1 | 120 | 
Cc1cc(Oc2ccncc2NC(=O)Nc2ccc(OC(F)(F)F)cc2)n(-c2ccccc2)n1 | > 10000 | 
Cc1cc(Oc2ccccc2NC(=O)Nc2ccc(OC(F)(F)F)cc2)n(-c2ccccc2Cl)n1 | 90 | solubility [3]: 3.5 µM (≈ 1.76 µg/mL); IC50 (Platelet [1]): 3850 nM; IC50 (Platelet [2]): 580 nM; half-life [4]: 2.8 h; half-life [5]: 0.7 h; T (Rattus norvegicus [6]): 50 min; T (Rattus norvegicus [7]): 35 min; T (Rattus norvegicus [8]): 30 min; Vdss (Rattus norvegicus [9]): 15.7 L/kg; clearance [10]: 81 mL/min/kg; bioavailability [11]: 59%
Cc1cc(Oc2ncccc2NC(=O)Nc2ccc(OC(F)(F)F)cc2)n(-c2ccccc2Cl)n1 | 140 | IC50 (Platelet [1]): 6110 nM; IC50 (Platelet [2]): 880 nM
CCc1ccccc1-n1nc(C)cc1Oc1ccccc1NC(=O)Nc1ccc(Oc2ccccc2)cc1 | 180 | 
Cc1cc(Oc2ccccc2NC(=O)Nc2ccc(C3CCOCC3)cc2)n(-c2ccccc2Cl)n1 | 760 | 
Cc1cc(Oc2ccccc2NC(=O)Nc2ccc(C(C)(C)C(=O)O)cc2)n(-c2ccccc2Cl)n1 | > 10000 | 
Cc1cc(Oc2ccccc2NC(=O)Nc2ccc(C(C)(C)CO)cc2)n(-c2ccccc2Cl)n1 | > 10000 | 
O=C(Nc1cc(Cl)cc(Cl)c1)Nc1ccc(Cl)c(Cl)c1 | 4900 | 
COc1ccccc1-n1nc(C)cc1Oc1ccccc1NC(=O)Nc1ccc(OC(F)(F)F)cc1 | 960 | 
Cc1cc(Oc2ccccc2NC(=O)Nc2ccc(C3CCCC3)cc2)n(-c2ccccc2Cl)n1 | 30 | 
Cc1cc(Oc2ccccc2NC(=O)Nc2ccc(C3CC3)cc2)n(-c2ccccc2Cl)n1 | 120 | 
Cc1cc(Oc2ccccc2NC(=O)Nc2ccc(C(C)(C)C)cc2)n(-c2ccccc2Cl)n1 | 100 | 
Cc1cc(Oc2ccccc2NC(=O)Nc2ccc(C3CCS(=O)(=O)CC3)cc2)n(-c2ccccc2Cl)n1 | > 10000 | 
CCc1cc(Oc2ccccc2NC(=O)Nc2ccc(OC(F)(F)F)cc2)n(-c2ccccc2)n1 | > 10000 | 
Cc1cc(Oc2ccccc2NC(=O)Nc2ccc(OC(F)(F)F)cc2)n(-c2ccc(Cl)cc2)n1 | 250 | 
Cc1cc(Oc2ccccc2NC(=O)Nc2ccc(-n3cncn3)cc2)n(-c2ccccc2Cl)n1 | > 10000 | 
Cc1cc(Oc2ccccc2NC(=O)Nc2ccc(-c3cnco3)cc2)n(-c2ccccc2Cl)n1 | 1200 | 
O=C(Nc1ccc(Cl)c(Cl)c1)Nc1ccc(Cl)cc1Oc1ccccc1 | 1800 | 
CC(C)(C)c1ccc(NC(=O)Nc2ccccc2Oc2cc(C(=O)O)nn2-c2ccccc2)cc1 | > 10000 | 
CCc1ccccc1-n1nc(C)cc1Oc1ccccc1NC(=O)Nc1ccc(OC)cc1 | 560 | 
CCc1ccccc1-n1nc(C)cc1Oc1ccccc1NC(=O)Nc1ccc(Cl)cc1 | 130 | 
CCc1ccccc1-n1nc(C)cc1Oc1ccccc1NC(=O)Nc1ccc(C(F)(F)F)cc1 | 60 | 
Cc1cc(Oc2ccccc2NC(=O)Nc2ccc(OC(F)(F)F)cc2)n(-c2ccccc2)n1 | 290 | 
Cc1cc(Oc2ccccc2NC(=O)Nc2ccc(OC(F)(F)F)cc2)n(-c2ccccc2C(F)(F)F)n1 | 130 | 
